Tb MetRS inh: blocks T. brucei methionyl-tRNA synthetase activity. purified T. brucei MetRS, ATP depletion, Kinase-Glo luminescence. inhibition, % at 11.9 µM. actives 0.4% (n = 360,000). AID 624268;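 active = inhibition above a per-plate cutoff of the control wells' mean inhibition plus 3 SD, cut at about 5.5% in these data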;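 note: 0% = DMSO wells median and 100% = median of wells with control inhibitor compound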
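Material: T. brucei methionyl-tRNA synthetase, purified; reagent: substrates ATP, L-methionine and bulk Escherichia coli tRNA; dosing: 11.9 µM single point; timing: 15 min plus 2 h at 25 °C; detection: luminescence of leftover ATP; evaluation: % inhibition; control set: DMSO-only wells as low control; replicates: singlicate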
PLCg1 inh: PLC-gamma1 (human) inhibition, primary screen; purified PLC-gamma1, fluorogenic substrate, fluorescence; P19174; actives 0.84% (n = 370,000); inhibition, % at 12.2 µM; AID 720700; in the data active = inhibition above about 9.5%
sPLA2-III inh: Inhibits HGIII-sPLA2 liposome hydrolysis, primary screen | inhibition, % at 12.2 µM | QFRET BODIPY PC-A2 liposome hydrolysis, fluorescence | Q9NZ20 | actives 0.56% (n = 370,000);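 active = inhibition above mean plus 3 SD of compounds lying within the high and low control bounds, cut at about 19% in these data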;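 note: 0% = median of test compound wells and 100% = no enzyme DMSO wells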
PLCb3 inh: blocks human PLC-beta3 enzyme activity; inhibition, % at 12.2 µM; Purified PLC-beta3, fluorogenic substrate, fluorescence; AID 720704; actives 0.18% (n = 370,000); in the data active = inhibition above about 11%;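 note: 0% = median of compound wells on plate and 100% = full blocker control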
TbMetRS confirm: Trypanosoma brucei MetRS inhibition confirmed. shares compounds with Tb MetRS inh. T. brucei MetRS enzyme, luminescence (ATP depletion). inhibition, % at 11.9 µM. actives 93% (n = 1,400). AID 624412; in the data active = inhibition above about 7%
Jurkat tox: Jurkat T cell cytotoxicity for MetRS hits; shares compounds with Tb MetRS inh; Jurkat cells viability, ATP luminescence; inhibition, % at 8.3 µM; actives 12% (n = 1,400); in the data active = inhibition above about 15%;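 note: 0% = vehicle and 100% = reference inhibitor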
Tb MetRS inh FP: orthogonal test for Trypanosoma brucei MetRS inhibitors. AID 651607. shares compounds with Tb MetRS inh. purified T. brucei MetRS, fluorescence polarization. actives 44% (n = 1,400). inhibition, % at 11.9 µM; in the data active = inhibition above about 17%;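 note: 0% = vehicle wells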
* = called active by the depositor; i = inactive; x = no result shown. Shown are actives, neighbours in structure and some others; about 1.9% of the full set was active somewhere.

SMILES | Tb MetRS inh | PLCg1 inh | sPLA2-III inh | PLCb3 inh | TbMetRS confirm | Jurkat tox | Tb MetRS inh FP
COc1cc(C2C(C#N)=C(N)Oc3cc(O)ccc32)cc2c1OCO2 (stereo not given) | 14* | -30 | 0 | -37 | 3 | 36* | 4
c1ccc(CNc2nc3ccccc3[nH]2)cc1 | 26* | 1 | -1 | 1 | 35* | 9 | 20*
COC(=O)C1=C(C)N(C)C(=NCc2ccccc2)NC1c1cccc(Cl)c1 (stereo not given) | x | 1 | -5 | 0 | x | x | x
Cc1cccc(C)c1-n1nnnc1-c1nc2cc3ccccc3cc2[nH]c1=O | 54* | -16 | -6 | -22 | 56* | 70* | 19*
Cc1cc(/C=C(/C#N)c2nc3ccccc3[nH]2)c(C)n1-c1cc(C(=O)O)cc(C(=O)O)c1 | 5.8* | -103 | -6 | -145 | 37* | -3 | 12
c1ccc2c3c([nH]c2c1)-c1[nH]ncc1CC3 | 16* | -10 | -19 | -13 | 19* | 2 | 22*
Cc1ccc2nc(-c3ccc(SCC(=O)Nc4ccc5c(c4)OCCO5)nc3)[nH]c2c1 | 7.4* | -25 | -23 | -31 | 8.6* | 14 | 18*
Oc1ccc(/C=N/Nc2ccnc3cc(Cl)ccc23)c(O)c1O | 3 | -6 | -7 | -18 | x | x | x
CC1=NN(c2ccc(F)cc2)C(=O)C1C(c1cccc(O)c1)c1c(C)[nH]n(-c2ccc(F)cc2)c1=O (stereo not given) | 19* | 18* | -1 | 12* | 3 | -6 | 2
CCCCNS(=O)(=O)CC1NCc2cc(OC)ccc21 (stereo not given) | x | -22 | 6 | -26 | x | x | x
O=C(NCc1ccccc1Cl)C1CCCN1C(=O)NCc1ccccc1 (stereo not given) | -2 | -3 | -1 | -5 | x | x | x
CC(=O)c1cccc(NC(=O)C(C)OC(=O)CNC(=O)c2ccc(C)s2)c1 (stereo not given) | 14* | -2 | -3 | -1 | 29* | 1 | 11
CCCCc1c(-c2ccccc2OC)ncn1CCc1cccc(OC)c1 | 9.9* | -2 | -12 | 1 | 23* | 36* | 1
C=CCNC(=O)CN(C(=O)Cc1ccc(Cl)nc1)c1cccc(Br)c1 | x | 1 | -1 | -1 | x | x | x
COC(=O)[C@]12C[C@H](CC(=O)N3CCOCC3)C(=O)N(Cc3cccc4ccccc34)C1=C[C@H](C(C)C)O[C@@H]2C1CC1 | x | 1 | -1 | 1 | x | x | x
O=C(CSc1nc2ccccc2c(=O)n1-c1ccc(F)cc1)Nc1ccc(N2CCOCC2)cc1 | -1 | -1 | 3 | 3 | x | x | x
CCC(C)CNC(=O)CSc1nnc(-c2cccnc2)n1C1CCCCC1 (stereo not given) | x | -3 | 2 | 2 | x | x | x
O=C(N/N=C/c1ccc2c(c1)OCO2)c1ccc2c(c1)OCCO2 | -1 | -15 | -1 | -32 | x | x | x
CN(CC(=O)Nc1ccc(Cl)cc1)C(=O)c1cccc(S(=O)(=O)N(C)C)c1 | 9.1* | 3 | 2 | 5 | 19* | 5 | 6
Cc1ccc(C(=O)N2CC(=O)Nc3ccc(F)cc3C2c2ccccc2)cc1[N+](=O)[O-] (stereo not given) | -1 | 1 | 2 | 1 | x | x | x
COC(=O)[C@H]1C[C@@]2(n3ccc4ccccc43)c3ccccc3N(S(=O)(=O)c3ccccc3)[C@H]2N1C(=O)CNC1CCCCC1 | x | 2 | 1 | 0 | x | x | x
Cc1ccc(CSc2nnc(-c3n[nH]c4c3CCC4)n2N)cc1 | x | 0 | 6 | -2 | x | x | x
CCN1CCN(C(c2cccs2)C(C)NC(=S)NC2CCCCC2)CC1 (stereo not given) | 0 | -1 | 12 | -6 | x | x | x
CCCCCCCCCCOC(=O)Cn1c(COc2ccc(OC)cc2)[n+](C)c2ccccc21 | -1 | x | x | x | x | x | x
Cc1ccc(-c2nnc(NCc3nc4ccccc4[nH]3)c3ccccc23)cc1S(=O)(=O)N(C)C | 13* | -11 | -19 | -41 | 24* | 4 | 16
SMILES | Tb MetRS inh | PLCg1 inh | sPLA2-III inh | PLCb3 inh | TbMetRS confirm | Jurkat tox | Tb MetRS inh FP
O=S(=O)(Nn1c(O)c(C=C2N=c3ccccc3=N2)sc1=S)c1ccccc1 | 55* | -30 | -33 | -48 | 65* | -5 | 39*
COc1ccc(-n2c(SCC(=O)Nc3ccc4c(c3)OCCO4)nnc2-c2ccccc2)cc1 | x | 0 | 0 | 1 | x | x | x
CCNC(=S)NNC(=O)c1ccc(S(=O)(=O)NCc2ccco2)cc1 | 6.2* | -1 | -5 | -6 | 25* | 6 | 12
Cn1c(=O)n(Cc2ccccc2)c(=O)c2c1nc1n2CCN1Cc1ccco1 | -1 | -2 | 4 | 0 | x | x | x
COC(=O)[C@]12C[C@H](CC(=O)NCCCCc3ccccc3)C(=O)N(CCc3ccc(OC)c(OC)c3)C1=C[C@H](C(C)(C)C)O[C@@H]2C | x | -1 | -18 | 2 | x | x | x
Cc1cc(NS(=O)(=O)c2ccc(NC(=O)Nc3ccccc3)cc2)no1 | 8.4* | 0 | -38 | 1 | 16* | 5 | -4
CCCCOCCCNC(=O)C[C@H]1C[C@@]2(C(=O)OC)C(=C[C@H](C(C)(C)C)O[C@@H]2C)N(Cc2ccco2)C1=O | x | -1 | -16 | 4 | x | x | x
Cc1ccc2nc(NCc3ccccc3)[nH]c2c1 | 17* | 2 | -5 | 2 | 28* | 70* | 13
CC(OC(=O)c1ccccn1)C(=O)Nc1ccc(C(F)(F)F)cc1 (stereo not given) | 0 | -1 | 1 | -5 | x | x | x
O=C(CSc1ccc(-c2nc3ccccc3[nH]2)cn1)Nc1ccc(S(=O)(=O)NC2CC2)cc1 | 64* | -11 | -28 | -18 | 69* | 9 | 75*
Cc1cc(NC(=O)COC(=O)CCCOc2ccc(Cl)cc2C)no1 | 6.5* | 0 | -7 | 0 | 11* | -1 | 8
O=C(Nc1ccc(Cl)cc1)Nc1ccccc1C(=O)NCc1ccco1 | 14* | -36 | -12 | -38 | 20* | 2 | 14
O=C(NCCc1ccc(F)cc1)c1ccc2c(c1)ncn2C1CCCCC1 | x | -2 | -8 | -1 | x | x | x
COc1ccc(N2CCC(CNC(=O)Nc3ccc(Cl)cc3)C2)cc1 (stereo not given) | 14* | 0 | 10 | -9 | 29* | 11 | 25*
COC(=O)[C@]12C[C@H](CC(=O)NCC34CC5CC(CC(C5)C3)C4)C(=O)N(Cc3cccc4ccccc34)C1=C[C@H](COCc1ccccc1)O[C@@H]2C | x | -1 | -3 | -2 | x | x | x
O=C(CNC(=O)c1cccc(Br)c1)N/N=C/c1ccc[nH]1 | 20* | 1 | 5 | -1 | 53* | 15 | 24*
Cc1ccc(C)c(OCCC(=O)Nc2cccc(S(=O)(=O)NC3=NCCCCC3)c2)c1 | 7.0* | 0 | -19 | -3 | 22* | 6 | 18*
CSC[C@H]1CN(Cc2ccccc2)C(=O)[C@@H]1CC(=O)Nc1ccc(Br)cc1 | 17* | 2 | -4 | 0 | 30* | 0 | 11
COc1ccc(Cc2nnc(NC(=O)C3CC(=O)N(c4ccc(OC)cc4)C3)s2)cc1 (stereo not given) | 0 | 0 | -7 | -11 | x | x | x
Cc1ccc(S(=O)(=O)CC(CN2CCOCC2)N2CCOCC2)cc1 (stereo not given) | 0 | 3 | -3 | 1 | x | x | x
